Here are results for 39 compounds from ChEMBL document CHEMBL1132470, “Structure-activity relationships of novel 2-substituted quinazoline antibacterial agents” (1999).

Common to all, as to type: functional
The test system of test [1] is Streptococcus pyogenes. Kind of test: Antibacterial activity against Streptococcus pyogenes (#49399).
The test system of test [2] is Escherichia coli. The experiment in a line: Antibacterial activity against Escherichia coli.
The next test deals with Staphylococcus aureus. The experiment in a line: Antibacterial activity against Staphylococcus aureus (#13709). The essentials: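 Trypticase soy broth culture was grown at 37 °C. The overnight suspension was mixed with compound in 4% DMSO in water, giving a final inoculum of about 10⁵-10⁶ CFU/well, in duplicate. Growth was read as A595 after 24 h. MIC is a concentration range, full inhibition at the higher and viability at the lower. Ampicillin and tetracycline were included as controls.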

A further test has as its system Klebsiella pneumoniae. Kind of test: Antibacterial activity against Klebsiella pneumoniae (#13883). The essentials: (§1)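 Bacteria were grown in nutrient broth at 37 °C. An overnight culture was added to compound in 4% DMSO/water, giving about 10⁵-10⁶ CFU/well, in duplicate. Absorbance at 595 nm was read after 24 h. MIC is reported as a range between the lowest concentration with complete growth inhibition and the next lower concentration with viable cells. Ampicillin and tetracycline were positive controls.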

In another test the test system is Enterococcus faecalis. The experiment in a line: Antibacterial activity against Enterococcus faecalis (#29212). The essentials:
(§2)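 Run as a duplicate broth microdilution in Todd-Hewitt broth. An overnight culture was added to compound in 4% DMSO in water, giving about 10⁵-10⁶ CFU/well, and incubated at 37 °C. Growth was read as A595 at 24 h. MIC is given as a concentration range: complete inhibition at the upper concentration, viable cells at the lower. Ampicillin and tetracycline served as controls.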

For test [3], the system named is Escherichia coli. The experiment in a line: Antibacterial activity against Escherichia coli (#25922). The essentials:
as §1

The subject of test [4] is Streptococcus pyogenes. The experiment in a line: Antibacterial activity against Streptococcus pyogenes. The gist of the method:
as §2

Test [5] has as its system Streptococcus pyogenes. Kind of test: Antibacterial activity against Streptococcus pyogenes (#14289). The essentials: as §2

Converted amounts (≈) assume the structure as drawn.

Turning to `COC(=O)c1ccc(NC2CCN(c3nc(N)c4cc(OC)c(OC)cc4n3)CC2)cc1`, the MIC (usually the smallest concentration in the dilution series that meets the test's criterion for growth inhibition) with Streptococcus pyogenes [1] was 5 µM (≈ 2.19 µg/mL); against Escherichia coli [2], 5 µM (≈ 2.19 µg/mL); with Staphylococcus aureus, above 100 µM; against Klebsiella pneumoniae it was above 100 µM; with Enterococcus faecalis, 20 µM (≈ 8.75 µg/mL); in the test with Escherichia coli [3] it was above 100 µM. The compound also returned an MIC in the test with Streptococcus pyogenes [4] of 5 µM (≈ 2.19 µg/mL).
For `COC(=O)c1nc(Cl)c(NC2CCN(Cc3ccccc3)CC2)nc1N`, the MIC in the test with Streptococcus pyogenes [5] and against Escherichia coli [2] was above 50 µM throughout.
In the case of `COc1cc2nc(N3CCC(Nc4ccc(C(=O)O)cc4)CC3)nc(OC)c2cc1OC`, the MIC in the test with Escherichia coli [2] and in the test on Streptococcus pyogenes [4] was above 20 µM throughout.
In the case of `Nc1nc(N2CCC(Nc3ccc(C(=O)O)cc3)CC2)nc2ccccc12`, the MIC in the test with Escherichia coli [2] and against Streptococcus pyogenes [4] was above 100 µM in each case.
For the compound `COC(=O)c1ncc(NC2CCN(c3nc(N)c4cc(OC)c(OC)cc4n3)CC2)nc1N`, the MIC against Streptococcus pyogenes [5] and in the test on Escherichia coli [2] was above 50 µM in each case.
As for `COc1cc2nc(N3CCC(Nc4ccc(C(=O)OC(C)(C)C)cc4)CC3)nc(O)c2cc1OC`, the MIC with Escherichia coli [2] and against Streptococcus pyogenes [4] was above 100 µM in each case.
Regarding `COC(=O)c1ccc(NC2CCN(c3nc(N)c4cc(OC)c(OC)cc4n3)CC2)nc1`, the figures for the MIC in the test on Escherichia coli [2] and in the test on Streptococcus pyogenes [4] were above 50 µM and 25 µM (≈ 11 µg/mL), respectively.
Take `COc1cc2nc(N3CCC(Nc4ccc(C(=O)O)cc4)CC3)nc(O)c2cc1OC`: the MIC against Escherichia coli [2] and against Streptococcus pyogenes [4] was above 20 µM each time.
In the case of `COC(=O)c1ccc(NC2CCN(Cc3ccccc3)CC2)cc1`, the minimum inhibitory concentration (MIC) with Escherichia coli [2] and with Streptococcus pyogenes [4] was above 25 µM in each case.
For the compound `COC(=O)c1nc(Cl)c(NC2CCN(C(=O)OC(C)(C)C)CC2)nc1N`, the MIC with Streptococcus pyogenes [5] and against Escherichia coli [2] was above 25 µM throughout.
Turning to `CC(C)(C)OC(=O)c1ccc(NC2CCN(S(=O)(=O)c3ccc4ccccc4c3)CC2)cc1`, the MIC against Escherichia coli [2] and in the test on Streptococcus pyogenes [4] was above 25 µM in each case.
In the case of `CC(C)(C)OC(=O)c1ccc(NC2CCN(C(=O)c3ccc4ccccc4c3)CC2)cc1`, the MIC with Escherichia coli [2] and against Streptococcus pyogenes [4] was above 25 µM in each case.
With `COc1cc2nc(N3CCC(Nc4ccc(C(=O)O)cc4)CC3)nc(Nc3ccc(C)cc3)c2cc1OC`, the MIC in the test with Escherichia coli [2] and in the test on Streptococcus pyogenes [4] was above 20 µM in each case.
In the case of `COC(=O)c1nc(Cl)c(NC2CCNCC2)nc1N`, the MIC against Streptococcus pyogenes [5] and with Escherichia coli [2] was above 25 µM in each case.
In the case of `CC(C)(C)OC(=O)c1ccc(NC2CCNCC2)cc1`, the MIC in the test with Escherichia coli [2] and against Streptococcus pyogenes [4] was above 25 µM in each case.
Turning to `COc1ccc2[nH]c(N3CCC(Nc4ccc(C(=O)OC(C)(C)C)cc4)CC3)nc2c1`, the MIC in the test with Escherichia coli [2] and with Streptococcus pyogenes [4] was above 100 µM in each case.
Turning to `O=C(O)c1ccc(NC2CCN(c3ncccn3)CC2)cc1`, the MIC against Escherichia coli [2] and with Streptococcus pyogenes [4] was above 25 µM throughout.
In the case of `CC(C)(C)OC(=O)c1ccc(NC2CCN(c3nc(N)c4ccccc4n3)CC2)cc1`, the MIC in the test with Escherichia coli [2] and in the test on Streptococcus pyogenes [4] was below 100 µM in each case.
For `COc1ccc2[nH]c(N3CCC(Nc4ccc(C(=O)O)cc4)CC3)nc2c1`, the MIC against Escherichia coli [2] and in the test with Streptococcus pyogenes [4] was above 25 µM throughout.
As to `COC(=O)c1nc(Cl)c(NNc2nc(N)c3cc(OC)c(OC)cc3n2)nc1N`, the MIC in the test on Streptococcus pyogenes [5] and in the test on Escherichia coli [2] was above 50 µM throughout.
With `COc1cc2cnc(N3CCC(Nc4ccc(C(=O)OC(C)(C)C)cc4)CC3)nc2cc1OC`, the MIC with Escherichia coli [2] and with Streptococcus pyogenes [4] was above 20 µM in each case.
Consider `COc1cc2nc(N3CCC(Nc4ccc(C(=O)O)cn4)CC3)nc(N)c2cc1OC`, for which the MIC in the test with Escherichia coli [2] and in the test with Streptococcus pyogenes [4] was above 50 µM throughout.
Take `COc1cc2nc(N3CCC(Nc4ccc(C(=O)OC(C)(C)C)cc4)CC3)nc(N)c2cc1OC`: the MIC was 6 µM (≈ 2.88 µg/mL) against Streptococcus pyogenes [1]; 6 µM (≈ 2.88 µg/mL) in the test on Escherichia coli [2]; above 100 µM in the test on Staphylococcus aureus; above 100 µM against Klebsiella pneumoniae; 6 µM (≈ 2.88 µg/mL) in the test on Enterococcus faecalis; above 100 µM against Escherichia coli [3]. In the test on Streptococcus pyogenes [4], this compound had an MIC of 3 µM (≈ 1.44 µg/mL).
`CC(C)(C)OC(=O)c1ccc(NC2CCN(c3ncccn3)CC2)cc1`: the MIC against Escherichia coli [2] and with Streptococcus pyogenes [4] was above 25 µM each time.
On to `COC(=O)c1nc(Cl)c(NC2CCN(c3nc(N)c4cc(OC)c(OC)cc4n3)CC2)nc1N`, for which the MIC is 12 µM (≈ 5.87 µg/mL) with Streptococcus pyogenes [5] and above 25 µM in the test on Escherichia coli [2].
On to `COc1cc2cnc(N3CCC(Nc4ccc(C(=O)O)cc4)CC3)nc2cc1OC`, for which the MIC against Escherichia coli [2] and against Streptococcus pyogenes [4] was above 20 µM throughout.
Consider `COc1cc2nc(N3CCC(Nc4ccc(C(=O)OC(C)(C)C)cc4)CC3)nc(Nc3ccc(C)cc3)c2cc1OC`, for which the MIC against Escherichia coli [2] is 10 µM (≈ 5.7 µg/mL); with Streptococcus pyogenes [4], 2.5 µM (≈ 1.42 µg/mL).
In the same order, the values of `O=C(O)c1ccc(NC2CCN(c3ccc4ccccc4c3)CC2)cc1` are above 25 µM and above 25 µM.
As for `COc1cc2nc(N3CCC(Nc4nc(N)c(C(=O)O)nc4Cl)CC3)nc(N)c2cc1OC`, the MIC with Streptococcus pyogenes [5] and against Escherichia coli [2] was above 100 µM in each case.
As to `COc1cc2nc(N3CCC(Nc4ccc(C(=O)O)cc4[N+](=O)[O-])CC3)nc(N)c2cc1OC`, the MIC against Streptococcus pyogenes [5] and with Escherichia coli [2] was above 20 µM throughout.
With `CC(C)(C)OC(=O)c1ccc(NC2CCN(c3ccc4ccccc4c3)CC2)cc1`, the MIC in the test on Escherichia coli [2] and in the test on Streptococcus pyogenes [4] was above 25 µM in each case.
As to `O=C(O)c1ccc(NC2CCN(S(=O)(=O)c3ccc4ccccc4c3)CC2)cc1`, the MIC in the test with Escherichia coli [2] and with Streptococcus pyogenes [4] was above 25 µM in each case.
As for `COc1cc2nc(N3CCC(Nc4ccc(C(=O)OC(C)(C)C)cc4)CC3)nc(OC)c2cc1OC`, the MIC in the test with Escherichia coli [2] and in the test on Streptococcus pyogenes [4] was below 100 µM each time.
On to `O=C(O)c1ccc(NC2CCN(Cc3ccccc3)CC2)cc1`, for which the MIC in the test on Escherichia coli [2] and against Streptococcus pyogenes [4] was above 25 µM in each case.
As for `COc1cc2nc(N3CCC(Nc4ccc(C(=O)O)cc4)CC3)nc(N)c2cc1OC`, the MIC in the test with Streptococcus pyogenes [1] is above 25 µM; against Escherichia coli [2], 0.4 µM (≈ 0.169 µg/mL); with Staphylococcus aureus it was 6 µM (≈ 2.54 µg/mL); against Klebsiella pneumoniae it was 6 µM (≈ 2.54 µg/mL); against Enterococcus faecalis, above 100 µM; in the test on Escherichia coli [3] it was 60 µM (≈ 25.4 µg/mL). In the test with Streptococcus pyogenes [4], this compound came in with a minimum inhibitory concentration (MIC) above 25 µM.
Regarding `COc1cc2nc(N3CCC(Nc4ccc(C(=O)OC(C)(C)C)cc4[N+](=O)[O-])CC3)nc(N)c2cc1OC`, the MIC against Streptococcus pyogenes [5] is 50 µM (≈ 26.2 µg/mL); with Escherichia coli [2] it was 25 µM (≈ 13.1 µg/mL).
With `O=C(O)c1ccc(NC2CCN(C(=O)c3ccc4ccccc4c3)CC2)cc1`, the MIC against Escherichia coli [2] and in the test with Streptococcus pyogenes [4] was above 25 µM in each case.
For the compound `COc1cc2nc(N3CCC(Nc4cnc(C(=O)O)c(N)n4)CC3)nc(N)c2cc1OC`, the MIC against Escherichia coli [2] and in the test on Streptococcus pyogenes [4] was above 25 µM throughout.
For `CC(C)(C)OC(=O)c1ccc(NC2CCN(Cc3ccccc3)CC2)cc1`, the MIC in the test on Escherichia coli [2] and in the test on Streptococcus pyogenes [4] was above 25 µM each time.
